Measurements: ChEMBL document CHEMBL1137675, “Convenient one-pot synthesis of novel 2-substituted benzimidazoles, tetrahydrobenzimidazoles and imidazoles and evaluation of their in vitro antibacterial and antifungal activities” (2009)
Converted amounts (≈) assume the structure as drawn.

How the values were obtained:
Staphylococcus aureus = test: Antibacterial activity against Staphylococcus aureus MSSA 22 at 37 degC after 24 hrs by filter paper disk method; type: functional; details: for MIC: Staphylococcus aureus, MSSA 22, 24 h
In short: (§1)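 Compounds were taken from a 1 mg/ml DMSO stock and serially diluted two-fold over a 300 to 18.75 range, then loaded onto sterile 8 mm paper discs. Bacteria were grown overnight in nutrient broth at 37 °C, pelleted, and resuspended in sterile NSS to 10⁵ cfu/ml. About 0.1 ml was spread on NA plates. Plates were incubated 24 h at 37 °C with a solvent control disc, and inhibition zone diameter was read in mm.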

Aspergillus niger = test: Antifungal activity against Aspergillus niger at 28 degC after 72 hrs; type: functional; details: for MIC: Aspergillus niger, 72 h
In short: (§2)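 Filamentous fungi were kept on SDA at 28 °C. Spores from 7-day cultures were suspended in sterile normal saline to about 10⁵ cfu/ml, and about 0.1 ml was spread on SDA plates. Compounds were serially diluted two-fold in DMSO and impregnated on 8 mm discs, with a solvent control disc on each plate. Plates were held at 28 °C for 72 h or more, and inhibition zone diameter was read in mm.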

Penicillium sp. = test: Antifungal activity against Penicillium sp. at 28 degC after 72 hrs; type: functional; details: for MIC: Penicillium sp., 72 h; in short: as §2
Bacillus subtilis = test: Antibacterial activity against Bacillus subtilis ATCC 6051 at 37 degC after 24 hrs by filter paper disk method; type: functional; details: for MIC: Bacillus subtilis, ATCC 6051, 24 h; in short: as §1
Trichoderma viride = test: Antifungal activity against Trichoderma viride at 28 degC after 72 hrs; type: functional; details: for MIC: Trichoderma viride, 72 h; in short: as §2
Helminthosporium = test: Antifungal activity against Helminthosporium oryzae 2537 ICAR at 28 degC after 72 hrs; type: functional; details: for MIC: Helminthosporium, 72 h; in short: as §2
Escherichia coli = test: Antibacterial activity against Escherichia coli K-12 at 37 degC after 24 hrs by filter paper disk method; type: functional; details: for MIC: Escherichia coli, K-12, 24 h; in short: as §1
Salmonella typhimurium = test: Antibacterial activity against Salmonella Typhimurium MTCC 98 at 37 degC after 24 hrs by filter paper disk method; type: functional, Salmonella enterica subsp. enterica serovar Typhimurium; details: for MIC: Salmonella enterica, MTCC 98, 24 h; in short: as §1
Candida albicans = test: Antifungal activity against Candida albicans IOA-109 at 37 degC after 18 to 48 hrs; type: functional; details: for MIC: Candida albicans, IOA-109

| Structure (SMILES) | diameter of the inhibition zone (DIZ) (Staphylococcus aureus) | MIC (Staphylococcus aureus) | diameter of the inhibition zone (DIZ) (Aspergillus niger) | MIC (Aspergillus niger) | diameter of the inhibition zone (DIZ) (Penicillium sp.) | MIC (Penicillium sp.) | diameter of the inhibition zone (DIZ) (Bacillus subtilis) | MIC (Bacillus subtilis) | diameter of the inhibition zone (DIZ) (Trichoderma viride) | MIC (Trichoderma viride) | diameter of the inhibition zone (DIZ) (Helminthosporium) | MIC (Helminthosporium) | diameter of the inhibition zone (DIZ) (Escherichia coli) | MIC (Escherichia coli) | diameter of the inhibition zone (DIZ) (Salmonella typhimurium) | MIC (Salmonella typhimurium) | diameter of the inhibition zone (DIZ) (Candida albicans) | MIC (Candida albicans) |
| --- | --- | --- | --- | --- | --- | --- | --- | --- | --- | --- | --- | --- | --- | --- | --- | --- | --- | --- |
| CCCCCCCC/C=C/CCCCCCCc1nc2cc(Cl)ccc2[nH]1 | 20 mm | 37.5 µg/mL (≈ 96.4 µM) | 15 mm | 37.5 µg/mL (≈ 96.4 µM) | 19 mm | 37.5 µg/mL (≈ 96.4 µM) | 18 mm | 75 µg/mL (≈ 193 µM) | 9 mm | 37.5 µg/mL (≈ 96.4 µM) | 16 mm | 75 µg/mL (≈ 193 µM) | 18 mm | 75 µg/mL (≈ 193 µM) | 15 mm | 37.5 µg/mL (≈ 96.4 µM) | 18 mm | 37.5 µg/mL (≈ 96.4 µM) |
| CCCCCC[C@@H](O)C/C=C\CCCCCCCc1nc2ccccc2[nH]1 | 19 mm | 150 µg/mL (≈ 405 µM) | 16 mm | 150 µg/mL (≈ 405 µM) | 19 mm | 75 µg/mL (≈ 202 µM) | 21 mm | 75 µg/mL (≈ 202 µM) | 8 mm | 75 µg/mL (≈ 202 µM) | 13 mm | 150 µg/mL (≈ 405 µM) | 17 mm | 150 µg/mL (≈ 405 µM) | 12 mm | 75 µg/mL (≈ 202 µM) | 19 mm | 75 µg/mL (≈ 202 µM) |
| C=CCCCCCCCCc1ncc[nH]1 | 16 mm | 150 µg/mL (≈ 727 µM) | 11 mm | 150 µg/mL (≈ 727 µM) | 16 mm | 150 µg/mL (≈ 727 µM) | 22 mm | 37.5 µg/mL (≈ 182 µM) | 6 mm | 75 µg/mL (≈ 363 µM) | 12 mm | 150 µg/mL (≈ 727 µM) | 15 mm | 150 µg/mL (≈ 727 µM) | 14 mm | 74 µg/mL (≈ 359 µM) | 19 mm | 75 µg/mL (≈ 363 µM) |
| CCCCC/C=C\CC[C@H](O)CCCCCCCc1nc2cc([N+](=O)[O-])ccc2[nH]1 | 19 mm | 37.5 µg/mL (≈ 90.2 µM) | 14 mm | 37.5 µg/mL (≈ 90.2 µM) | 19 mm | 37.5 µg/mL (≈ 90.2 µM) | 22 mm | 37.5 µg/mL (≈ 90.2 µM) | 9 mm | 37.5 µg/mL (≈ 90.2 µM) | 14 mm | 75 µg/mL (≈ 180 µM) | 18 mm | 37.5 µg/mL (≈ 90.2 µM) | 13 mm | 37.5 µg/mL (≈ 90.2 µM) | 19 mm | 37.5 µg/mL (≈ 90.2 µM) |
| CCCCC/C=C\CC[C@H](O)CCCCCCCc1nc2ccccc2[nH]1 | 19 mm | 150 µg/mL (≈ 405 µM) | 14 mm | 150 µg/mL (≈ 405 µM) | 17 mm | 75 µg/mL (≈ 202 µM) | 19 mm | 75 µg/mL (≈ 202 µM) | 8 mm | 75 µg/mL (≈ 202 µM) | 11 mm | 150 µg/mL (≈ 405 µM) | 17 mm | 150 µg/mL (≈ 405 µM) | 12 mm | 75 µg/mL (≈ 202 µM) | 18 mm | 75 µg/mL (≈ 202 µM) |
| CCCCCCCC/C=C/CCCCCCCc1nc2cc([N+](=O)[O-])ccc2[nH]1 | 21 mm | 37.5 µg/mL (≈ 93.8 µM) | 15 mm | 37.5 µg/mL (≈ 93.8 µM) | 18 mm | 37.5 µg/mL (≈ 93.8 µM) | 20 mm | 37.5 µg/mL (≈ 93.8 µM) | 8 mm | 37.5 µg/mL (≈ 93.8 µM) | 12 mm | 75 µg/mL (≈ 188 µM) | 20 mm | 75 µg/mL (≈ 188 µM) | 11 mm | 37.5 µg/mL (≈ 93.8 µM) | 19 mm | 37.5 µg/mL (≈ 93.8 µM) |
| C=CCCCCCCCCc1nc2cc([N+](=O)[O-])ccc2[nH]1 | 22 mm | 150 µg/mL (≈ 498 µM) | 15 mm | 37.5 µg/mL (≈ 124 µM) | 18 mm | 37.5 µg/mL (≈ 124 µM) | 19 mm | 37.5 µg/mL (≈ 124 µM) | 8 mm | 37.5 µg/mL (≈ 124 µM) | 10 mm | 75 µg/mL (≈ 249 µM) | 20 mm | 75 µg/mL (≈ 249 µM) | 12 mm | 37.5 µg/mL (≈ 124 µM) | 18 mm | 37.5 µg/mL (≈ 124 µM) |
| CCCCC/C=C\CC[C@H](O)CCCCCCCc1nc2c([nH]1)CCCC2 | 16 mm | 75 µg/mL (≈ 200 µM) | 12 mm | 37.5 µg/mL (≈ 100 µM) | 17 mm | 75 µg/mL (≈ 200 µM) | 23 mm | 75 µg/mL (≈ 200 µM) | 8 mm | 37.5 µg/mL (≈ 100 µM) | 11 mm | 150 µg/mL (≈ 400 µM) | 16 mm | 150 µg/mL (≈ 400 µM) | 13 mm | 75 µg/mL (≈ 200 µM) | 19 mm | 75 µg/mL (≈ 200 µM) |
| CCCCCC[C@@H](O)C/C=C\CCCCCCCc1nc2cc([N+](=O)[O-])ccc2[nH]1 | 19 mm | 37.5 µg/mL (≈ 90.2 µM) | 16 mm | 37.5 µg/mL (≈ 90.2 µM) | 19 mm | 37.5 µg/mL (≈ 90.2 µM) | 21 mm | 37.5 µg/mL (≈ 90.2 µM) | 9 mm | 37.5 µg/mL (≈ 90.2 µM) | 15 mm | 75 µg/mL (≈ 180 µM) | 16 mm | 37.5 µg/mL (≈ 90.2 µM) | 12 mm | 37.5 µg/mL (≈ 90.2 µM) | 19 mm | 37.5 µg/mL (≈ 90.2 µM) |
| CCCCCC[C@@H](O)C/C=C\CCCCCCCc1ncc[nH]1 | 15 mm | 150 µg/mL (≈ 468 µM) | 13 mm | 150 µg/mL (≈ 468 µM) | 18 mm | 150 µg/mL (≈ 468 µM) | 18 mm | 37.5 µg/mL (≈ 117 µM) | 6 mm | 75 µg/mL (≈ 234 µM) | 13 mm | 150 µg/mL (≈ 468 µM) | 12 mm | 150 µg/mL (≈ 468 µM) | 12 mm | 75 µg/mL (≈ 234 µM) | 18 mm | 75 µg/mL (≈ 234 µM) |
| CCCCCCCC/C=C/CCCCCCCc1nc2c([nH]1)CCCC2 | 16 mm | 75 µg/mL (≈ 209 µM) | 13 mm | 37.5 µg/mL (≈ 105 µM) | 17 mm | 75 µg/mL (≈ 209 µM) | 19 mm | 75 µg/mL (≈ 209 µM) | 6 mm | 37.5 µg/mL (≈ 105 µM) | 12 mm | 150 µg/mL (≈ 418 µM) | 17 mm | 150 µg/mL (≈ 418 µM) | 10 mm | 75 µg/mL (≈ 209 µM) | 18 mm | 75 µg/mL (≈ 209 µM) |
| CCCCCC[C@@H](O)C/C=C\CCCCCCCc1nc2cc(Cl)ccc2[nH]1 | 21 mm | 37.5 µg/mL (≈ 92.6 µM) | 14 mm | 37.5 µg/mL (≈ 92.6 µM) | 19 mm | 37.5 µg/mL (≈ 92.6 µM) | 19 mm | 75 µg/mL (≈ 185 µM) | 9 mm | 37.5 µg/mL (≈ 92.6 µM) | 14 mm | 75 µg/mL (≈ 185 µM) | 18 mm | 75 µg/mL (≈ 185 µM) | 17 mm | 37.5 µg/mL (≈ 92.6 µM) | 18 mm | 37.5 µg/mL (≈ 92.6 µM) |
| C=CCCCCCCCCc1nc2ccccc2[nH]1 | 20 mm | 150 µg/mL (≈ 585 µM) | 14 mm | 150 µg/mL (≈ 585 µM) | 18 mm | 75 µg/mL (≈ 293 µM) | 22 mm | 75 µg/mL (≈ 293 µM) | 7 mm | 75 µg/mL (≈ 293 µM) | 13 mm | 150 µg/mL (≈ 585 µM) | 18 mm | 150 µg/mL (≈ 585 µM) | 16 mm | 75 µg/mL (≈ 293 µM) | 19 mm | 75 µg/mL (≈ 293 µM) |
